Laboratory results taken from ChEMBL document CHEMBL1135727, “Selective antagonists at group I metabotropic glutamate receptors: synthesis and molecular pharmacology of 4-aryl-3-isoxazolol amino acids” (J Med Chem, 2002).

Columns and labels:
[1] = target: Glutamate receptor ionotropic, kainate 1 (Rattus norvegicus, UniProt P22756); experiment: Concentration which causes 50% reduction in receptor binding affinity against Ionotropic glutamate receptor ionotropic kainate using [3H]-kainic acid
[2] = target: Metabotropic glutamate receptor 5 (Rattus norvegicus, UniProt P31424); experiment: The compound was tested for the receptor binding affinity at Metabotropic glutamate receptor 5 using established second messenger assay systems.
Procedure, shortened: (§1)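 Receptors were expressed in CHO cells: mGluR1α, mGluR2, mGluR4a and mGluR5a. Functional read-outs were PI hydrolysis (1.8 × 10^6 cells seeded 2 days before) or cyclic AMP formation (1.0 × 10^6 cells seeded 2 days before). Agonist and antagonist activity was tested at 1 mM unless stated otherwise. Ki was derived from IC50 via the Cheng–Prusoff equation.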

[3] = target: Metabotropic glutamate receptor 2 (Rattus norvegicus, UniProt P31421); experiment: The compound was tested for the receptor binding affinity at Metabotropic glutamate receptor 2 using established second messenger assay systems.; procedure, shortened: as §1
Chain of Metabotropic glutamate receptor 2 (P31421 whole entry): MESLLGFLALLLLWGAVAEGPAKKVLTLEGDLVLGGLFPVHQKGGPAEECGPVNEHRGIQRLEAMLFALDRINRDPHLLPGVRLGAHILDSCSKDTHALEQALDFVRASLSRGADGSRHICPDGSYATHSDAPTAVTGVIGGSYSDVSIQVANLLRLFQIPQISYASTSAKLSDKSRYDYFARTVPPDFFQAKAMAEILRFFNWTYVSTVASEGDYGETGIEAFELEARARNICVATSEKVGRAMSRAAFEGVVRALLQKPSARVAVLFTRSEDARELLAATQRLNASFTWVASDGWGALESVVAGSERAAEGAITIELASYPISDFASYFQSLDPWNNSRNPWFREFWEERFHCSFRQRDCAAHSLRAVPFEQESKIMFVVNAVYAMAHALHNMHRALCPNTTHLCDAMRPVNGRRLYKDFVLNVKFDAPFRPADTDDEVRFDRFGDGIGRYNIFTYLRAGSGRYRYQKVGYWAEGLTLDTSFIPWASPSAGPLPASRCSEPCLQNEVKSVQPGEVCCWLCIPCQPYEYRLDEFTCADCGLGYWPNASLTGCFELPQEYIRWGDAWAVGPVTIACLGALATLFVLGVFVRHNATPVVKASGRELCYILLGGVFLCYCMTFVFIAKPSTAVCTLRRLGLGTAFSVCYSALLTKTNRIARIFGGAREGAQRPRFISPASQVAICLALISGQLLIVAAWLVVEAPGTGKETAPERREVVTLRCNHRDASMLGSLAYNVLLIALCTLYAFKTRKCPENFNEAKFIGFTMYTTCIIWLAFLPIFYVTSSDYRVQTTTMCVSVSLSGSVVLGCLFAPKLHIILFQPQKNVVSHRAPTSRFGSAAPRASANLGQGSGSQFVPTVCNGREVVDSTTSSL

[4] = target: Metabotropic glutamate receptor 4 (Rattus norvegicus, UniProt P31423); experiment: The compound was tested for the receptor binding affinity at Metabotropic glutamate receptor 4 using established second messenger assay systems.; procedure, shortened: as §1
Chain of Metabotropic glutamate receptor 4 (P31423 whole entry): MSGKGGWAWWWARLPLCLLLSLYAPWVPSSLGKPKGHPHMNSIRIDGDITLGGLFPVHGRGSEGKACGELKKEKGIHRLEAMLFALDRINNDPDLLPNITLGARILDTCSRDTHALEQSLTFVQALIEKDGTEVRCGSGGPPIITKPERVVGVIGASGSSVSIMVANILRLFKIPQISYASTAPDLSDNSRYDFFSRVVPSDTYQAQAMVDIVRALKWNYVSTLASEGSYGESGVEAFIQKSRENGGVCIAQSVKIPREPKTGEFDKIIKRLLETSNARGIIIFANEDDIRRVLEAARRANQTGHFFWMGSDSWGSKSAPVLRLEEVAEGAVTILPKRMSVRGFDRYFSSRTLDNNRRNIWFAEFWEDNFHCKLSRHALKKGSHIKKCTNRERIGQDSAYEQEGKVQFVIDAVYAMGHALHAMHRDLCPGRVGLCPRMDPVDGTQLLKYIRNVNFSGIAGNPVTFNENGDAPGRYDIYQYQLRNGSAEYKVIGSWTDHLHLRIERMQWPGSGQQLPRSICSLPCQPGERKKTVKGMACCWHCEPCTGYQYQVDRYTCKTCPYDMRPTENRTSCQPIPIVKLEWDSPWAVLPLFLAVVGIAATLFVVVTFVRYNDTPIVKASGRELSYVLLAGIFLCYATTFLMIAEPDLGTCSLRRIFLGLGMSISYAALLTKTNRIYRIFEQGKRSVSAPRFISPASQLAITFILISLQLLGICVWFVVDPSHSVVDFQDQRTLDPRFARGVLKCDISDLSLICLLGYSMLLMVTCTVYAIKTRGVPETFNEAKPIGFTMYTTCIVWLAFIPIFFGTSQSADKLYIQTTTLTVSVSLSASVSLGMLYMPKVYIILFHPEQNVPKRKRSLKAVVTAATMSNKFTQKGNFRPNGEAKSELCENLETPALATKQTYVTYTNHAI

[5] = target: Metabotropic glutamate receptor 1 (Rattus norvegicus, UniProt P23385); experiment: The compound was tested for the receptor binding affinity at Metabotropic glutamate receptor 1 using established second messenger assay systems.; procedure, shortened: as §1
Chain of Metabotropic glutamate receptor 1 (P23385 whole entry): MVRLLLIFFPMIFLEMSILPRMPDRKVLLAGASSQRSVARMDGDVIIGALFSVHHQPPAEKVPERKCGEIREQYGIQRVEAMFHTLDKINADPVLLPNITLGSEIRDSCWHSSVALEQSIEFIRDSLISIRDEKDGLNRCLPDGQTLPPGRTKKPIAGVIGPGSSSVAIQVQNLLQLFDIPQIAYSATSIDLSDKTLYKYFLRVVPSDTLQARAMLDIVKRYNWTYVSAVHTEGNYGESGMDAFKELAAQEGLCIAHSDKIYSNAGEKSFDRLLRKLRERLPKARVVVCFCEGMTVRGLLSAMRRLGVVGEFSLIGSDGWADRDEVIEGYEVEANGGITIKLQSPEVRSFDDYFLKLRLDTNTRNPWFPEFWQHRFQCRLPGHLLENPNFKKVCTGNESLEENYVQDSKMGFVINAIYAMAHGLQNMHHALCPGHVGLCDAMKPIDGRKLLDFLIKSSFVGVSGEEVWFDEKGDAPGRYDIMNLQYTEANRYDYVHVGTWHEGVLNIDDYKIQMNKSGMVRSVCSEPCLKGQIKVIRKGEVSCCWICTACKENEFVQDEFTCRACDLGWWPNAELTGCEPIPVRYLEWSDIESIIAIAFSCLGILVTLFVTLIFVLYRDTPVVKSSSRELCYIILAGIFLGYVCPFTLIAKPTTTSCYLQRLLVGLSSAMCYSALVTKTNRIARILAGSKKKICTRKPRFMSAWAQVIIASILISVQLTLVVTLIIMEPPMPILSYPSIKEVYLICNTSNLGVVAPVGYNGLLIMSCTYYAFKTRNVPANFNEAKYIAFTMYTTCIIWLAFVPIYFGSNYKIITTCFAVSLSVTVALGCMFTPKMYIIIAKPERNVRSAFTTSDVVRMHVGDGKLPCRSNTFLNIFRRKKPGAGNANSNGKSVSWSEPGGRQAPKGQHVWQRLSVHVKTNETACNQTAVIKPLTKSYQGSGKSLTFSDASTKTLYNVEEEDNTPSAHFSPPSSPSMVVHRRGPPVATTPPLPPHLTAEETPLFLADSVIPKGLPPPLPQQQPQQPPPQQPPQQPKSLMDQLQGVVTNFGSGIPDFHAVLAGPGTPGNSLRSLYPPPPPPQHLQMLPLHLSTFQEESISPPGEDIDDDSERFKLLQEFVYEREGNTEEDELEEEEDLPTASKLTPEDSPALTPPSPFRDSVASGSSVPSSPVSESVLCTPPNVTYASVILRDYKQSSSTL

Glutamate NMDA receptor = experiment: Concentration which causes 50% reduction in receptor binding affinity against N-methyl-D-aspartate glutamate receptor (NMDA) using [3H]CPP; assay type: protein-complex assay
Rattus norvegicus [6] = species: Rattus norvegicus; experiment: Electropharmacology measured as antagonist effects in the rat cortical wedge model; assay type: functional
[7] = target: T1, Glutamate receptor ionotropic, AMPA (Rattus norvegicus, UniProt P19490+P19491+P19492+P19493); experiment: Concentration which causes 50% reduction in receptor binding affinity against Ionotropic glutamate receptor AMPA using [3H]AMPA
[8] = target: T1, Glutamate receptor ionotropic, AMPA; experiment: Concentration which causes 50% reduction in receptor binding affinity against Ionotropic glutamate receptor AMPA using [3H]AMPA; assay type: protein-complex assay
Rattus norvegicus [9] = species: Rattus norvegicus; experiment: Electropharmacology measured as agonist effects in the rat cortical wedge model; assay type: functional

Chain of Glutamate receptor ionotropic, kainate 1 (P22756 whole entry): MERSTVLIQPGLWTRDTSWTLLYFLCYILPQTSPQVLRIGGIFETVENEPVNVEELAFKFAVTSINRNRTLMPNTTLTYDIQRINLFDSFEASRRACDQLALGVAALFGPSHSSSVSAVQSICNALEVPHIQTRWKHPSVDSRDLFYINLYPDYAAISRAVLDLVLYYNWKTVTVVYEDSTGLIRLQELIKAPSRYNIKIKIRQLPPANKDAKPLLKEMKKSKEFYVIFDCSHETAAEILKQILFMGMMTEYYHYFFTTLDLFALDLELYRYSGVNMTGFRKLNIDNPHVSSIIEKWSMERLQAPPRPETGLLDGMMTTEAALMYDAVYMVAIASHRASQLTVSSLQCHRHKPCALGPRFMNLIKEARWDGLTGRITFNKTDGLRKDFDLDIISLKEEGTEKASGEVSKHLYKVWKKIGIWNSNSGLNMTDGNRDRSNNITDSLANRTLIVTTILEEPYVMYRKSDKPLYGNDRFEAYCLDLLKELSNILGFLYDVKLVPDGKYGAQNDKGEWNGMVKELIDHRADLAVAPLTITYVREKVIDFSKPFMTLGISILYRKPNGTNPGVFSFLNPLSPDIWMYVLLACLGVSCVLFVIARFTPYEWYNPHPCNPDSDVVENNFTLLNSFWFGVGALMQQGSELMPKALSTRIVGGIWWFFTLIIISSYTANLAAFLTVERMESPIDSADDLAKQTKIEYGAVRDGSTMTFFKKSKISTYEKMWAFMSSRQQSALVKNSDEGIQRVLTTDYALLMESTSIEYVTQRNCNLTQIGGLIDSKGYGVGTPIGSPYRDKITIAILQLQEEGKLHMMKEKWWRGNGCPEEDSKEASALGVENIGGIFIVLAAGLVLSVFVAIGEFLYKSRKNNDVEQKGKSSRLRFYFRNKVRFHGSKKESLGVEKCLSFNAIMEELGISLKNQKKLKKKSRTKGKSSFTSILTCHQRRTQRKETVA

N[C@@H](Cc1o[nH]c(=O)c1-c1cccc2ccccc12)C(=O)O
IC50 [1]: > 100 µM | Ki [2]: 62 µM | Ki [3]: > 1000 µM | Ki [4]: > 1000 µM | Ki [5]: 119 µM | IC50 (Glutamate NMDA receptor): > 100 µM | IC50 (Rattus norvegicus [6]): ~1000 µM | IC50 [7]: > 100 µM

N[C@@H](Cc1o[nH]c(=O)c1-c1ccccn1)C(=O)O
IC50 [1]: > 100 µM | IC50 [8]: 1.3 µM | Ki [2]: 224 µM | Ki [3]: > 1000 µM | Ki [4]: > 1000 µM | Ki [5]: 396 µM | IC50 (Glutamate NMDA receptor): > 100 µM | EC50 (Rattus norvegicus [9]): 23 µM

N[C@@H](Cc1onc(O)c1-c1ccc2ccccc2c1)C(=O)O
IC50 [1]: > 100 µM | IC50 [8]: > 100 µM | Ki [2]: 53 µM | Ki [3]: > 1000 µM | Ki [4]: > 1000 µM | Ki [5]: 249 µM | IC50 (Glutamate NMDA receptor): 14 µM | IC50 (Rattus norvegicus [6]): 715 µM

N[C@@H](Cc1onc(O)c1-c1ccc(O)cc1)C(=O)O
IC50 [1]: > 100 µM | IC50 [8]: > 100 µM | Ki [2]: 65 µM | Ki [3]: > 1000 µM | Ki [4]: > 1000 µM | Ki [5]: 71 µM | IC50 (Glutamate NMDA receptor): 20 µM | IC50 (Rattus norvegicus [6]): ~1000 µM

N[C@@H](Cc1o[nH]c(=O)c1CCc1ccccc1)C(=O)O
IC50 [1]: > 100 µM | IC50 [8]: > 100 µM | Ki [2]: 70 µM | Ki [3]: > 1000 µM | Ki [4]: > 1000 µM | Ki [5]: 92 µM | IC50 (Glutamate NMDA receptor): > 100 µM | IC50 (Rattus norvegicus [6]): > 1000 µM

N[C@@H](Cc1onc(O)c1-c1cccc(O)c1)C(=O)O
IC50 [1]: > 100 µM | IC50 [8]: 62 µM | Ki [3]: > 1000 µM | Ki [4]: > 1000 µM | Ki [5]: 226 µM | IC50 (Glutamate NMDA receptor): 42 µM | EC50 (Rattus norvegicus [9]): 990 µM

N[C@@H](Cc1onc(O)c1-c1ccccc1O)C(=O)O
IC50 [1]: > 100 µM | IC50 [8]: > 100 µM | Ki [2]: 45 µM | Ki [3]: > 1000 µM | Ki [4]: > 1000 µM | Ki [5]: 125 µM | IC50 (Glutamate NMDA receptor): > 100 µM | EC50 (Rattus norvegicus [9]): > 1000 µM

N[C@@H](Cc1cc(=O)[nH]o1)C(=O)O
IC50 [1]: > 100 µM | Ki [2]: 490 µM | Ki [3]: > 1000 µM | Ki [4]: > 1000 µM | Ki [5]: 250 µM | IC50 (Glutamate NMDA receptor): > 100 µM

N[C@@H](Cc1onc(O)c1-c1ccccc1)C(=O)O
IC50 [1]: > 100 µM | IC50 [8]: > 100 µM | Ki [3]: > 1000 µM | Ki [4]: > 1000 µM | Ki [5]: 160 µM | IC50 (Glutamate NMDA receptor): > 100 µM | EC50 (Rattus norvegicus [9]): 590 µM
